M1 ag: human M1 muscarinic receptor agonism | P11229 | CHO-K1 hM1, Fluo-8 calcium fluorescence, agonist mode; 0% DMSO, 100% acetylcholine EC100 | activation, % at 3 µM | 360,000 compounds, 0.33% hits;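 active = activation above the run's mean compound activation plus 3 SD, cut at about 16% in these data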;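 note: peak over basal fluorescence ratio within a 140 s kinetic read after compound addition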
CHRM1 PAM: positive allosteric modulators of human M1 muscarinic receptor; P11229; CHO-K1 hM1, Fluo-8 calcium fluorescence, ACh EC20; 0% = ACh EC20, 100% = maximal ACh; activation, % at 3 µM; 360,000 compounds, 0.088% hits; AID 588819; in the data active = activation above about 19%, passing the limit was not always enough
CHRM1 antagonist: antagonists of human M1 muscarinic receptor. 360,000 compounds, 1.3% hits. inhibition, % at 3 µM. P11229. AID 588852. CHO-K1 hM1, Fluo-8 calcium fluorescence, ACh EC80 antagonist;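 active = percent inhibition above its own plate's cutoff, namely the mean of that plate's compound wells plus 3 SD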;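 note: peak over basal fluorescence ratio during 140 s after agonist addition; 0% = ACh EC80 plus DMSO and 100% = DMSO alone without agonist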
TAAR1 antagonist: antagonists of human TAAR1 | AID 624466 | CHO RD-HGA16 TAAR1, Fluo-8 calcium fluorescence, antagonist | 360,000 compounds, 1.5% hits | Q96RJ0 | inhibition, % at 3 µM;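 active = inhibition above a per-plate cutoff, the mean inhibition of test compounds on that plate plus 3 SD, cut at about 49% in these data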;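 note: 0% = DMSO plus EC80 beta-PEA response and 100% = DMSO alone without agonist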
Target sequence (Q96RJ0 whole entry, looked up): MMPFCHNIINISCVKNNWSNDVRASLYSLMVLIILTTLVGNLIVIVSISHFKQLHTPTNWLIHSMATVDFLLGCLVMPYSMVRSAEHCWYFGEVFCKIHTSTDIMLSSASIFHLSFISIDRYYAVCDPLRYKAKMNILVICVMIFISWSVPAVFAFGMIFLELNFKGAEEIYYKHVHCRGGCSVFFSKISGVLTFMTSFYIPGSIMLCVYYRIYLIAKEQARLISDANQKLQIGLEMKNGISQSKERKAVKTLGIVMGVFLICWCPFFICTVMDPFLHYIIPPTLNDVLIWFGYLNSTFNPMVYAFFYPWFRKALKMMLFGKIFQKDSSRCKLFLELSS
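Material: RD-HGA16 CHO cells with stable hTAAR1 and Gα16; Dosing: single nominal final test compound concentration of 3 µM; Schedule: seeding 17-24 h prior, 75-min 37 °C, 30-min RT dye loading; Detection: kinetic Fluo-8 calcium fluorescence measurement; Measure: % inhibition from peak post-agonist over basal fluorescence ratio; Benchmarks: vehicle and agonist controls.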
TAAR1 ag: human TAAR1 agonism; Q96RJ0; CHO RD-HGA16 TAAR1, Fluo-8 calcium fluorescence; vehicle wells 0%, saturating PEA agonist 100%; activation, % at 3 µM; 360,000 compounds, 0.99% hits;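 active = activation above the mean activation of all test compounds in the run plus 3 SD, cut at about 38% in these data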
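Assay system: CHO-derived RD-HGA16 cells with stable Gα16 and human TAAR1; timing: 17-24 h seeding, 75 min 37 °C dye, 30 min RT; read-out: % activation from peak over basal fluorescence ratio, DMSO-to-PEA scaled; measured by: kinetic Fluo-8 calcium fluorescence; benchmarks: low control DMSO, high control PEA (EC100); doses: 3 µM single concentration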
TAAR1 nonsel count: nonselective antagonism, TAAR1 counter-screen | shares compounds with TAAR1 antagonist | counterscreen cell line, calcium fluorescence, antagonist mode | inhibition, % at 3 µM | 2,400 compounds, 77% hits | AID 651780; in the data active = inhibition above about 22%;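 note: CHO-Ga16 host cells stimulated with ATP at an EC80 level; 0% = agonist EC80 plus vehicle and 100% = vehicle without agonist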
TAAR1 antag conf: human TAAR1 antagonism, confirmed. shares compounds with TAAR1 antagonist. TAAR1-expressing cells, fluorescence antagonist read-out. inhibition, % at 3 µM. 2,400 compounds, 40% hits; in the data active = inhibition above about 49%;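 note: CHO-Ga16 host cells challenged with agonist PEA near its EC80; 0% = agonist at EC80 plus vehicle and 100% = vehicle with no agonist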
Ga16 nonsel ag: nonselective Ga16 agonism, counter-screen | AID 651953 | 2,400 compounds, 18% hits | shares compounds with TAAR1 antagonist | activation, % at 3 µM | Ga16-expressing cells, calcium fluorescence, agonist counterscreen; in the data active = activation above about 12%;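 note: 0% = vehicle wells and 100% = saturating stimulus response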
TAAR1 ag counter: counter-screen for human TAAR1 antagonists: TAAR1 agonists; AID 651955; shares compounds with TAAR1 antagonist; 2,400 compounds, 2% hits; activation, % at 3 µM; hTAAR1 cell line, fluorescence activation, agonist mode; in the data active = activation above about 37%;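 note: CHO cells stably expressing TAAR1 with calcium dye readout; 0% = DMSO vehicle and 100% = full agonist response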
An asterisk follows results filed as active; · = not tested or not shown. A selection: hits, their analogues and other compounds. The true share with any hit is near 3.4%.

SMILES | M1 ag | CHRM1 PAM | CHRM1 antagonist | TAAR1 antagonist | TAAR1 ag | TAAR1 nonsel count | TAAR1 antag conf | Ga16 nonsel ag | TAAR1 ag counter
CCCCC(=O)N(C)c1c(C)nc2ccc(C(=O)NCCOc3ccc(OC)cc3)cn12 | -3.7 | 6.7 | -19.2 | -16.3 | 0.8 | · | · | · | ·
Cc1ccccc1C1c2[nH]c3ccccc3c2C[C@H]2C(=O)N(c3ccccc3C(=O)NCCCN3CCOCC3)C(=O)N12 (stereo partly specified) | -6.0 | -9.4 | 8.5 | 60.5* | 13.5 | 29.2* | 36.2 | 7.0 | 5.7
COC(=O)C1=C(C)N(Cc2ccc(F)cc2)C(=S)NC1c1ccccc1 (stereo unspecified) | · | · | · | 43.6 | -0.6 | · | · | · | ·
CCN(CC)S(=O)(=O)c1ccc(N2CCOCC2)c(NC(=O)c2cc(-c3ccccn3)nc3ccccc23)c1 | -1.2 | -9.8 | 32.8 | 71.3* | 18.0 | 27.2* | 52.1* | 8.3 | 10.9
O=C(NCc1ccccc1)C(c1ccccc1)N(C(=O)c1csnn1)c1ccccc1 (stereo unspecified) | -7.5 | -6.3 | 14.6 | 62.0* | 10.6 | 26.6* | 48.6* | 6.7 | 5.1
COc1ccc(NC(=O)CN2C(=O)NC(C)(Cc3ccc(OC)c(OC)c3)C2=O)cc1 (stereo unspecified) | -4.4 | 2.7 | -15.2 | -21.8 | 1.6 | · | · | · | ·
COc1ccc(C(=O)OCC(=O)Nc2sccc2C(N)=O)cc1OC | 1.8 | -13.9 | 21.2 | 64.2* | 12.0 | 29.7* | 45.8 | 10.0 | 10.8
C=CC[C@@H](CC(=O)N[C@H](CO)Cc1ccccc1)C(=O)N[C@H](COC(=O)[C@@H](CC=C)Cc1ccc(F)cc1)Cc1c[nH]c2ccccc12 | -4.6 | 1.3 | 12.1 | 85.8* | 28.2 | 38.1* | 51.5* | 5.3 | 15.3
O=C(NCc1cccnc1)c1cc(C2CCCCN2S(=O)(=O)c2cccc3cccnc23)on1 (stereo unspecified) | -7.2 | -8.5 | 23.6 | -9.0 | 0.5 | · | · | · | ·
COc1ccc(-c2c(-c3ccccc3OC)sc3ccccc23)cc1F | · | · | · | -11.3 | 0.9 | · | · | · | ·
CCNC(=O)C1(C)CCCN(Cc2cccc3c(OC)cc(C(=O)OCC)cc23)C1 (stereo unspecified) | -6.3 | 1.4 | -6.1 | -15.0 | -1.6 | · | · | · | ·
CN=C(Nc1ccc2c(c1)OCO2)SC1CC(=O)N(c2ccccc2)C1=O (stereo unspecified) | -3.4 | 13.2 | -16.6 | 13.7 | 6.4 | · | · | · | ·
O=C(CCc1nc2ccccc2c(=O)[nH]1)N1CCN(S(=O)(=O)c2ccc(Cl)c(C(F)(F)F)c2)CC1 | -3.3 | -0.6 | -4.8 | 62.3* | 16.7 | 38.8* | 50.0* | 15.8* | 13.8
COc1ccc(CCNC(=O)C(=O)NCC2OCCN2C(=O)c2ccc(Cl)cc2)cc1 (stereo unspecified) | -0.7 | 2.3 | 5.2 | 59.5* | 11.7 | 22.5* | 37.5 | 8.0 | 12.0
Cc1cccc(C(=O)OCC(=O)NC(=O)c2ccccc2)c1O | 1.1 | 4.4 | -13.1 | -7.5 | 0.6 | · | · | · | ·
COc1cc(CNCc2ccccn2)ccc1OCC(N)=O | -3.8 | 2.5 | -21.6 | -8.1 | 0.4 | · | · | · | ·
Cc1ccccc1NC(NC(=O)c1cccs1)C(Cl)(Cl)Cl (stereo unspecified) | -3.9 | -4.7 | -0.3 | 52.1* | 13.4 | 20.4 | 38.3 | 13.3* | 15.7
O=C(Nc1ccccc1)Nc1cccc(Cl)c1 | -1.7 | -13.6 | 26.7 | 22.1 | 29.9 | · | · | · | ·

Screening data from PubChem.
